Laboratory results published in PubChem BioAssay AID588752 (Vanderbilt Specialized Chemistry Center, 2011).
Activity calls are given as the source filed them. No rule for the calls is given here.

The compounds below were run against Muscarinic acetylcholine receptor M5 (Rattus norvegicus) (UniProt P08911) (assay: rat M5 receptor positive allosteric modulation, dose response, selectivity assay, CHO cells, Fluo-4 calcium mobilization (AID 588752)). Conditions: Fluo-4, ACh EC20, at 30 µM (top of the series); percent of ACh max: at the top concentration.
In short: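 Material: rat M5 stable CHO cell line. Also added: acetylcholine at EC20, then acetylcholine at EC80. Times: 144 s compound pre-incubation, 86 s to EC80, 37 °C. Detection: kinetic calcium fluorescence, Fluo-4 AM dye.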

Muscarinic acetylcholine receptor M5 (Rattus norvegicus), sequence (P08911 whole entry, looked up): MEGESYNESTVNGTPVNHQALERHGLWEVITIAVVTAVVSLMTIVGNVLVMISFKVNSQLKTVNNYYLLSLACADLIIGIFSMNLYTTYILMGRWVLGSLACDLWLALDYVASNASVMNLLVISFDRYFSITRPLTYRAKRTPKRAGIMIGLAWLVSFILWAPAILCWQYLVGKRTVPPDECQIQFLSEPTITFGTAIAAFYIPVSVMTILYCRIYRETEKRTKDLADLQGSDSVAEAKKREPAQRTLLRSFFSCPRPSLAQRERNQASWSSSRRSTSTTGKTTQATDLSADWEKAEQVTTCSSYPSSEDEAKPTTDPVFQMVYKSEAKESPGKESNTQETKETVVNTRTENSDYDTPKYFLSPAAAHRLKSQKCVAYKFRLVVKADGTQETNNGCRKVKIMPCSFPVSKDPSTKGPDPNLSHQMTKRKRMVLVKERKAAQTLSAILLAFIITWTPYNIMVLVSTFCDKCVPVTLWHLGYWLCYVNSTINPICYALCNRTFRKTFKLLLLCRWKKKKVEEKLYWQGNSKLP

Percent of ACh max, inactive:
Cc1nc2sc(C(=O)NC3CC3)c(N)c2c(C)c1Cl 17.9
Cc1nc2sc(C(=O)NCc3nccs3)c(N)c2c(C)c1Cl 18.3
Cc1nc2sc(C(=O)NCc3ccccc3)c(N)c2c(C)c1Cl 17.9 [Fluo-4, ACh EC20, at 37.4 µM]
Cc1nc2sc(C(=O)NCc3ccncn3)c(N)c2c(C)c1Cl 15.2
Cc1nc2sc(C(=O)NCc3ccc4c(c3)OCO4)c(N)c2c(C)c1Cl 18.1 [Fluo-4, ACh EC20, at 36.8 µM]
Cc1nc2sc(C(=O)NCc3cccnc3)c(N)c2c(C)c1Cl 15.4 [Fluo-4, ACh EC20, at 45.3 µM]
Cc1nc2sc(C(=O)NCc3cccc(F)c3F)c(N)c2c(C)c1Cl 16.2
Cc1nc2sc(C(=O)NCCc3ccncc3)c(N)c2c(C)c1Cl 19.3
Cc1nc2sc(C(=O)NCc3ccncc3)c(N)c2c(C)c1Cl 12 [Fluo-4, ACh EC20, at 45.3 µM]
